Measured values from ChEMBL document CHEMBL1124188, “Soft drugs. 7. Soft beta-blockers for systemic and ophthalmic use” (J Med Chem, 1988).

Tests used:
[1] = (§1) Half life period determined in human blood; assay type: ADME, organism-based
Outline: (§2)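 Compounds were placed in human blood, and samples were withdrawn over time. Each sample was mixed at once with ice-cold acetonitrile and centrifuged. The supernatant was analysed by reverse-phase C18 HPLC with variable-wavelength UV detection. Disappearance was treated as pseudo-first-order. Values are the mean of at least four runs ± SE of the mean.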

[2] = species: Homo sapiens; test: In vitro hydrolytic rate constant determined in human blood; assay type: ADME; outline: as §2
[3] = species: Homo sapiens; test: as §1; assay type: ADME, organism-based; settings: in vitro; outline: as §2

SMILES | half-life ([1]; human blood) [min] | K [2] [min⁻¹] | T1/2 [3] [min] | half-life [1] [min]
CC(C)NCC(O)COc1ccc(CC(=O)OCC(=O)OC2CCCCC2)cc1 (centres undefined) | 4.5 | 0.154 |  | 
CC(C)NCC(O)COc1ccc(CC(=O)OCC23CC4CC(CC(C4)C2)C3)cc1 (centres undefined) | 46.2 | 0.015 |  | 
CC(C)NCC(O)COc1ccc(CC(=O)OC2CC3CCC2(C)C3(C)C)cc1 (centres undefined) | 770 | 0.0009 |  | 
CC(C)NCC(O)COc1ccc(CC(=O)OC2CC3CCC2C3)cc1 (stereo in doubt; 3e) |  | 35000 | 19.8 | 
CC(C)NCC(O)COc1ccc(CC(=O)OCCC23CC4CC(CC(C4)C2)C3)cc1 (centres undefined) [ADAPROLOL] |  | 0.1 |  | 6.9

Next, values leading:

half-life ([1]; human blood) [min] | K [2] [min⁻¹] | T1/2 [3] [min] | half-life [1] [min] | SMILES
34.6 | 0.02 |  |  | CC(C)NCC(O)COc1ccc(CC(=O)OC2CC3CCC2C3)cc1 (stereo in doubt; 3f)
 | 0.0033 | 210 |  | COC(=O)CCc1ccc(OCC(O)CNC(C)C)cc1 (centres undefined) [ESMOLOL]
